Results on four molecules are retold here after ChEMBL document CHEMBL1148304, “Discovery of embelin as a cell-permeable, small-molecular weight inhibitor of XIAP through structure-based computational screening of a traditional herbal medicine three-dimensional structure database” (J Med Chem, 2004).

The structures appear in SMILES notation. Several values for one entry are separate records, joined by “and”; a condition that tells them apart may be missing. Equal values may be shown once. Where a SMILES comes first, the peptide text is derived from it. The star is where a group is joined. X1 = O=C(ON1C(=O)CCC1=O)c1cccc(-c2c3ccc(=O)cc-3oc3cc(O)ccc23)c1C(=O)*

Series [1] addresses T1, E3 ubiquitin-protein ligase XIAP (Homo sapiens, UniProt P98170). As to the kind of experiment: Compound was tested for inhibitory activity towards XIAP BIR3 protein.
For series [2], the target named is T1, E3 ubiquitin-protein ligase XIAP. Briefly: Dissociation constant for XIAP BIR3 protein in FP-based binding assay.
The target is the same in series [3]. As to the kind of experiment: Dissociation constant for XIAP BIR3 protein using different binding assay.
Series [4] deals with Jurkat. As to the kind of experiment: Inhibitory concentration of compound against Jurkat-Vec cells. In kind it is functional, cell-based. The conditions noted are these: Homo sapiens. The procedure, abridged: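 Stably vector-transfected Jurkat T cells kept in RPMI 1640 with 10% fetal calf serum and 1 µg/mL puromycin; growth read by WST-1 as for prostate lines: 5000 cells/well, triplicate concentrations, 4–5 days, absorbance 450/650 nm versus vehicle control, IC50 from sigmoid fit.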

In series [5] the test system is Jurkat. Briefly: Induction of apoptosis by etoposide in Jurkat vec cells at a dose of 2.5 uM for 72 h. Format: functional, Homo sapiens. The procedure, abridged: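 Stably vector-transfected Jurkat cells exposed to etoposide 2.5 µM for 72 h in the cell growth assay; reported as % of cells killed.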
Series [6] has as its system LNCaP. Briefly: Inhibitory concentration of compound against growth of LNCaP cells in vitro. Particulars: Homo sapiens. In kind it is functional, cell-based. The procedure, abridged:
(§1)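 WST-1 growth assay: 5000 cells/well in medium with 10% FBS, serial compound concentrations in triplicate for 4–5 days (five days per legend); WST-1 added 1–3 h at 37 °C, absorbance 450 nm corrected at 650 nm. Growth as % of vehicle-control absorbance; IC50 by sigmoid curve fit; experiment repeated three times.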

For series [7], the system named is LNCaP. As to the kind of experiment: Compound was tested for inhibition of LnCap prostate cancer cells. Format: functional, cell-based. Particulars: Homo sapiens. The procedure, abridged: as §1
Series [8] has as its system PC-3. As to the kind of experiment: Inhibitory concentration of compound against growth of PC-3 cells in vitro. Format: functional, cell-based. The conditions noted are these: Homo sapiens. The procedure, abridged: as §1
The subject of series [9] is PC-3. As to the kind of experiment: Activation of caspase-9 by embelin in PC-3 prostate cancer cells at a concentration of 20 uM. Format: functional, Homo sapiens. The procedure, abridged: (§2)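 PC-3 cells seeded 1 × 10^6 per well, exposed to compound or DMSO vehicle for 42 h; parallel control had pan-caspase inhibitor Z-VAD-FMK added 5 min before compound. Cells in complete medium labeled with Red-LEHD-FMK 0.5 h at 37 °C, 5% CO2, washed; active caspase-9 scored by flow cytometry in PI channel as % positive cells.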

Series [10] concerns PC-3. Briefly: Percent of PC-3 cells underwent apoptosis after incubation with 25 uM of compound for 48 hr. Format: functional, Homo sapiens. The procedure, abridged:
(§3)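 PC-3 cells, 1 × 10^6 per well, treated in triplicate with compound for 48 h, trypsinized, PBS-washed, stained with Annexin V-FITC plus propidium iodide; flow cytometry, reported as % Annexin V-FITC-positive apoptotic cells; three separate experiments.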

Series [11] relates to PC-3. Briefly: Percent of PC-3 cells underwent apoptosis after incubation with 50 uM of compound for 48 hr. Format: functional, Homo sapiens. The procedure, abridged: as §3
The subject of series [12] is PC-3. As to the kind of experiment: Activation of caspase-9 by embelin in PC-3 prostate cancer cells at a concentration of 40 uM. In kind it is functional, Homo sapiens. The procedure, abridged:
as §2

In series [13] the test system is PC-3. Briefly: Induction of apoptosis by embelin in PC-3 prostate cancer cells at a concentration of 25 uM for 48 h. In kind it is functional, Homo sapiens. The procedure, abridged: as §3
The test system of series [14] is PC-3. Briefly: Induction of apoptosis by embelin in PC-3 prostate cancer cells at a concentration of 50 uM for 48 h. Format: functional, Homo sapiens. The procedure, abridged:
as §3

Series [15] has as its system PC-3. Briefly: Compound was tested for inhibition of PC-3 prostate cancer cells. Format: functional, cell-based. Particulars: Homo sapiens. The procedure, abridged: as §1
The subject of series [16] is PC-3. Briefly: Percent of PC-3 cells stained for activated caspase-9 after incubation with 20 uM of compound for 42h. Format: functional, Homo sapiens. The procedure, abridged: as §2
Series [17] concerns PC-3. As to the kind of experiment: Percent of PC-3 cells stained for activated caspase-9 after incubation with 40 uM of compound for 42h. Format: functional, Homo sapiens. The procedure, abridged:
as §2

Series [18] deals with PrEC. Briefly: Selectivity in normal human prostate epithelial cells (PrEC). Format: functional, cell-based. The procedure, abridged:
as §1

For series [19], the system named is PrEC. As to the kind of experiment: Inhibitory concentration of compound against growth of PrEC cells in vitro. The conditions noted are these: Homo sapiens. Format: functional, cell-based. The procedure, abridged: as §1
The test system of series [20] is WI-38 5000. Briefly: Selectivity in normal human fibroblast cell line, WI-38 cells. In kind it is functional, cell-based. The procedure, abridged:
as §1

The subject of series [21] is WI-38. As to the kind of experiment: Inhibitory concentration of compound against growth of WI-38 cells in vitro. The conditions noted are these: Homo sapiens. In kind it is functional, cell-based. The procedure, abridged: as §1
Series [22] deals with Jurkat. As to the kind of experiment: Percent of Jurkat-Vec cells killed after 72 hr of 2.5 uM of compound administration. Format: cell-based. The conditions noted are these: human. The procedure, abridged:
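Jurkat T cells stably carrying empty vector, kept in RPMI 1640 with 10% fetal calf serum and 1 µg/mL puromycin at 37 °C, 5% CO2. Cell growth assay at 5000 cells/well in 10% FBS medium, drug added in triplicate for 72 h. WST-1 then added for 1-3 h at 37 °C. Absorbance read at 450 nm, corrected at 650 nm, and compared with vehicle-control wells.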

For series [23], the system named is Jurkat. As to the kind of experiment: Percent of Jurkat-XIAP cells killed after 72 hr of 10 uM of compound administration. The conditions noted are these: human.
The subject of series [24] is Jurkat. Briefly: Percent of Jurkat-XIAP cells killed after 72 hr of 2.5 uM of compound administration. Particulars: human.

T1 sequence (P98170 whole entry): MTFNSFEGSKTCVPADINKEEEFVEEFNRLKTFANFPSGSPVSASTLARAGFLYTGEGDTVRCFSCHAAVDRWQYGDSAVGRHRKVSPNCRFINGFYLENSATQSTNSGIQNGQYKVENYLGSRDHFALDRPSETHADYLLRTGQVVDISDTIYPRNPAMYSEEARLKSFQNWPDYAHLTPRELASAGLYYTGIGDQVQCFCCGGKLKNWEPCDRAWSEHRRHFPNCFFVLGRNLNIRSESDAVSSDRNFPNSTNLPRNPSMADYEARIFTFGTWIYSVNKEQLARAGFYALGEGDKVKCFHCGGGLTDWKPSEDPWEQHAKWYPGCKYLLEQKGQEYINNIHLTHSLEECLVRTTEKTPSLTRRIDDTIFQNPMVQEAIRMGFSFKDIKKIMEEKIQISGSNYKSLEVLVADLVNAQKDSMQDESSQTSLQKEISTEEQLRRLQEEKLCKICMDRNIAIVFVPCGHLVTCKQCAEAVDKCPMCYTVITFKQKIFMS

In the case of `C[C@H](N)C(=O)N[C@@H](CCCNC(=N)N)C(=O)N1CCC[C@H]1C(=O)N[C@@H](Cc1ccccc1)C(=O)N[C@@H](C)C(=O)N[C@@H](CCC(N)=O)C(=O)N[C@@H](CCCCNC(=O)c1c(C(=O)ON2C(=O)CCC2=O)cccc1-c1c2ccc(=O)cc-2oc2cc(O)ccc12)C(=O)O` (H-ARPFAQK(X1)-OH), it took 0.57 µM to reach half-maximal inhibition in [1] (IC50).

On to `C[C@H](N)C(=O)N[C@@H](CCCNC(=N)N)C(=O)N1CCC[C@H]1C(=O)N[C@@H](Cc1ccccc1)C(=O)N[C@@H](C)C(=O)N[C@@H](CCC(N)=O)C(=O)N[C@@H](CCCCN)C(=O)O` (H-ARPFAQK-OH), for which the Kd in series [2] is 0.038 µM; in [3], 0.02 µM.

Take `CCCCCCCCCCCC1=C(O)C(=O)C=C(O)C1=O` [EMBELIN]: the IC50 in series [1] came out at 4.1 µM; in series [4], 20 µM; in series [6], 5.7 µM; in series [7], 5.7 µM; in series [8], 3.7 µM; in series [15], 3.7 µM. The IC50 came out at 20.1 µM in series [18], 20.1 µM in series [19], 19.3 µM in series [20] and 19.3 µM in [21]. Besides, the Induction in series [5] was 94.3% and 59%; in [9], 33%; in series [12], 62.1%; in [13], 30%; in series [14], 75%. Also, the Apoptosis in [10] is recorded as 30%; in series [11], 75%. For the same molecule, the Staining in series [16] was found to be 33%; in [17] it was 62.1%.

In the case of `COc1cc([C@@H]2c3cc4c(cc3[C@@H](O[C@@H]3O[C@@H]5CO[C@@H](C)O[C@H]5[C@H](O)[C@H]3O)[C@H]3COC(=O)[C@H]23)OCO4)cc(OC)c1O` [ETOPOSIDE], the Death in series [22] came out at 94.3%; in series [23] it was 85%; in series [24], 59%.
